Experiments:
Type in all cases: functional, organism-based
Set-up in all cases: dose 20 mg/kg
[1] = system: Rattus norvegicus; test: Concentration of compound in rat kidney after intravenous injection of 20 mg/kg benzyl-penicillin after 1 min
Outline: (§1)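 Male Sprague-Dawley rats (200-250 g), conscious, received 60 µmol/kg (equimolar to 20 mg/kg benzylpenicillin) by tail-vein injection. Benzylpenicillin K was given in water/ethanol/propylene glycol, and the delivery systems in ethanol:propylene glycol 7:3, at 20 mg/mL. Rats were decapitated at set times (4-6 per point), with trunk blood heparinized and brain, kidney, liver and lung frozen. Benzylpenicillin was measured by disk microbioassay (Bacillus subtilis ATCC 6633) after >5-volume sterile-water dilution or homogenization, against matrix calibration curves; assay limit 0.05 µg/mL.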

[2] = system: Rattus norvegicus; test: Concentration of compound in rat kidney after intravenous injection of 20 mg/kg benzyl-penicillin after 20 min; outline: as §1
[3] = system: Rattus norvegicus; test: Concentration of compound in rat kidney after intravenous injection of 20 mg/kg benzyl-penicillin after 3 min; outline: as §1
[4] = system: Rattus norvegicus; test: Concentration of compound in rat kidney after intravenous injection of 20 mg/kg benzyl-penicillin after 40 min; outline: as §1
[5] = system: Rattus norvegicus; test: Concentration of compound in rat kidney after intravenous injection of 20 mg/kg benzyl-penicillin after 5 min; outline: as §1
[6] = system: Rattus norvegicus; test: Concentration of compound in rat kidney after intravenous injection of 20 mg/kg benzyl-penicillin after 60 min; outline: as §1
[7] = system: Rattus norvegicus; test: Concentration of compound in rat kidney after intravenous injection of 20 mg/kg benzyl-penicillin after 10 min; outline: as §1
[8] = system: Rattus norvegicus; test: Concentration of compound in rat liver after intravenous injection of 20 mg/kg benzyl-penicillin after 1 min; outline: as §1
[9] = system: Rattus norvegicus; test: Concentration of compound in rat liver after intravenous injection of 20 mg/kg benzyl-penicillin after 10 min; outline: as §1
[10] = system: Rattus norvegicus; test: Concentration of compound in rat liver after intravenous injection of 20 mg/kg benzyl-penicillin after 20 min; outline: as §1
[11] = system: Rattus norvegicus; test: Concentration of compound in rat liver after intravenous injection of 20 mg/kg benzyl-penicillin after 3 min; outline: as §1
[12] = system: Rattus norvegicus; test: Concentration of compound in rat liver after intravenous injection of 20 mg/kg benzyl-penicillin after 40 min; outline: as §1
[13] = system: Rattus norvegicus; test: Concentration of compound in rat liver after intravenous injection of 20 mg/kg benzyl-penicillin after 5 min; outline: as §1
[14] = system: Rattus norvegicus; test: Concentration of compound in rat blood after intravenous injection of 20 mg/kg benzyl-penicillin after 1 min; outline: as §1
[15] = system: Rattus norvegicus; test: Concentration of compound in rat blood after intravenous injection of 20 mg/kg benzyl-penicillin after 10 min; outline: as §1
[16] = system: Rattus norvegicus; test: Concentration of compound in rat blood after intravenous injection of 20 mg/kg benzyl-penicillin after 20 min; outline: as §1
[17] = system: Rattus norvegicus; test: Concentration of compound in rat blood after intravenous injection of 20 mg/kg benzyl-penicillin after 3 min; outline: as §1
[18] = system: Rattus norvegicus; test: Concentration of compound in rat blood after intravenous injection of 20 mg/kg benzyl-penicillin after 40 min; outline: as §1
[19] = system: Rattus norvegicus; test: Concentration of compound in rat blood after intravenous injection of 20 mg/kg benzyl-penicillin after 5 min; outline: as §1
[20] = system: Rattus norvegicus; test: Concentration of compound in rat blood after intravenous injection of 20 mg/kg benzyl-penicillin after 60 min; outline: as §1
[21] = system: Rattus norvegicus; test: Concentration of compound in rat brain after intravenous injection of 20 mg/kg benzyl-penicillin after 1 min; outline: as §1
[22] = system: Rattus norvegicus; test: Concentration of compound in rat brain after intravenous injection of 20 mg/kg benzyl-penicillin after 10 min; outline: as §1
[23] = system: Rattus norvegicus; test: Concentration of compound in rat brain after intravenous injection of 20 mg/kg benzyl-penicillin after 3 min; outline: as §1
[24] = system: Rattus norvegicus; test: Concentration of compound in rat brain after intravenous injection of 20 mg/kg benzyl-penicillin after 5 min; outline: as §1
[25] = system: Rattus norvegicus; test: Concentration of compound in rat liver after intravenous injection of 20 mg/kg benzyl-penicillin after 60 min; outline: as §1
[26] = system: Rattus norvegicus; test: Concentration of compound in rat lung after intravenous injection of 20 mg/kg benzyl-penicillin after 1 min; outline: as §1
[27] = system: Rattus norvegicus; test: Concentration of compound in rat lung after intravenous injection of 20 mg/kg benzyl-penicillin after 10 min; outline: as §1
[28] = system: Rattus norvegicus; test: Concentration of compound in rat lung after intravenous injection of 20 mg/kg benzyl-penicillin after 20 min; outline: as §1
[29] = system: Rattus norvegicus; test: Concentration of compound in rat lung after intravenous injection of 20 mg/kg benzyl-penicillin after 3 min; outline: as §1
[30] = system: Rattus norvegicus; test: Concentration of compound in rat lung after intravenous injection of 20 mg/kg benzyl-penicillin after 40 min; outline: as §1
[31] = system: Rattus norvegicus; test: Concentration of compound in rat lung after intravenous injection of 20 mg/kg benzyl-penicillin after 5 min; outline: as §1
[32] = system: Rattus norvegicus; test: Concentration of compound in rat lung after intravenous injection of 20 mg/kg benzyl-penicillin after 60 min; outline: as §1

CC1(C)S[C@@H]2[C@H](NC(=O)Cc3ccccc3)C(=O)N2[C@H]1C(=O)O
Concentration [1]: 33.6 µg/mL
Concentration [2]: 20.8 µg/mL
Concentration [3]: 120 µg/mL
Concentration [4]: 6.2 µg/mL
Concentration [5]: 88.5 µg/mL
Concentration [6]: 1.1 µg/mL
Concentration [7]: 27.6 µg/mL
Concentration [8]: 15.1 µg/mL
Concentration [9]: 17.7 µg/mL
Concentration [10]: 7.5 µg/mL
Concentration [11]: 38.9 µg/mL
Concentration [12]: 2.9 µg/mL
Concentration [13]: 30.7 µg/mL
Concentration [14]: 64.6 µg/mL
Concentration [15]: 8.5 µg/mL
Concentration [16]: 2.8 µg/mL
Concentration [17]: 25.2 µg/mL
Concentration [18]: 1.3 µg/mL
Concentration [19]: 22.8 µg/mL
Concentration [20]: 0.4 µg/mL
Concentration [21]: 2.7 µg/mL
Concentration [22]: 0.3 µg/mL
Concentration [23]: 1.3 µg/mL
Concentration [24]: 0.9 µg/mL
Concentration [25]: 0.7 µg/mL
Concentration [26]: 52.5 µg/mL
Concentration [27]: 9.5 µg/mL
Concentration [28]: 2.3 µg/mL
Concentration [29]: 30.3 µg/mL
Concentration [30]: 1.4 µg/mL
Concentration [31]: 22.4 µg/mL
Concentration [32]: 0.7 µg/mL
